{"source": "paper PMC2577561", "about": "(Bioorganic & medicinal chemistry, 2008)", "key": {"[1]": {"conditions": "cited from earlier work"}, "CFTR": {"test_system": "CFTR", "conditions": "read-out: IC50, block of CFTR chloride conductance; full block; cited from earlier work"}, "[2]": {"test_system": "cholera toxin-induced intestinal fluid secretion", "conditions": "in vivo; cited from earlier work"}, "FRT cells": {"test_system": "FRT cells", "test": "Cytotoxicity, crystal violet staining", "format": "cell-based", "conditions": "50 μM, 48 h, crystal violet staining vs vehicle-treated cultures", "how_it_was_run": "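Confluent FRT monolayers exposed to test compound for 2 days, washed 3 times, fixed for 30 min and stained with 0.5% crystal violet for 10 min. Dye extracted in Sorenson's buffer (0.1 M sodium citrate, 50% ethanol, pH 4.2) and read at 650 nm absorbance. Percent staining from 8 wells per test, referenced to cell-free blanks and vehicle-treated cells.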"}, "[3]": {"test": "Solubility in phosphate buffered saline by LC/MS", "format": "physicochemical", "conditions": "for Increase of water solubility compared with CFTRinh-172: in saline", "how_it_was_run": "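Saturated solution made by adding DMSO stock to phosphate buffered saline (final DMSO 2%). Sonicated 5 min at 25 °C, shaken 1 h at room temperature, then centrifuged at 15 000 rpm for 1 h. Supernatant quantified by LC/MS peak area against per-compound standard curves (1–15 or 1–100 μM, linear r > 0.998).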"}, "MDCK cell model": {"test_system": "MDCK cell model", "conditions": "cited from earlier work"}, "human wildtype CFTR": {"target": "human wildtype CFTR (Homo sapiens, UniProt P13569)", "sequence (P13569 whole entry)": "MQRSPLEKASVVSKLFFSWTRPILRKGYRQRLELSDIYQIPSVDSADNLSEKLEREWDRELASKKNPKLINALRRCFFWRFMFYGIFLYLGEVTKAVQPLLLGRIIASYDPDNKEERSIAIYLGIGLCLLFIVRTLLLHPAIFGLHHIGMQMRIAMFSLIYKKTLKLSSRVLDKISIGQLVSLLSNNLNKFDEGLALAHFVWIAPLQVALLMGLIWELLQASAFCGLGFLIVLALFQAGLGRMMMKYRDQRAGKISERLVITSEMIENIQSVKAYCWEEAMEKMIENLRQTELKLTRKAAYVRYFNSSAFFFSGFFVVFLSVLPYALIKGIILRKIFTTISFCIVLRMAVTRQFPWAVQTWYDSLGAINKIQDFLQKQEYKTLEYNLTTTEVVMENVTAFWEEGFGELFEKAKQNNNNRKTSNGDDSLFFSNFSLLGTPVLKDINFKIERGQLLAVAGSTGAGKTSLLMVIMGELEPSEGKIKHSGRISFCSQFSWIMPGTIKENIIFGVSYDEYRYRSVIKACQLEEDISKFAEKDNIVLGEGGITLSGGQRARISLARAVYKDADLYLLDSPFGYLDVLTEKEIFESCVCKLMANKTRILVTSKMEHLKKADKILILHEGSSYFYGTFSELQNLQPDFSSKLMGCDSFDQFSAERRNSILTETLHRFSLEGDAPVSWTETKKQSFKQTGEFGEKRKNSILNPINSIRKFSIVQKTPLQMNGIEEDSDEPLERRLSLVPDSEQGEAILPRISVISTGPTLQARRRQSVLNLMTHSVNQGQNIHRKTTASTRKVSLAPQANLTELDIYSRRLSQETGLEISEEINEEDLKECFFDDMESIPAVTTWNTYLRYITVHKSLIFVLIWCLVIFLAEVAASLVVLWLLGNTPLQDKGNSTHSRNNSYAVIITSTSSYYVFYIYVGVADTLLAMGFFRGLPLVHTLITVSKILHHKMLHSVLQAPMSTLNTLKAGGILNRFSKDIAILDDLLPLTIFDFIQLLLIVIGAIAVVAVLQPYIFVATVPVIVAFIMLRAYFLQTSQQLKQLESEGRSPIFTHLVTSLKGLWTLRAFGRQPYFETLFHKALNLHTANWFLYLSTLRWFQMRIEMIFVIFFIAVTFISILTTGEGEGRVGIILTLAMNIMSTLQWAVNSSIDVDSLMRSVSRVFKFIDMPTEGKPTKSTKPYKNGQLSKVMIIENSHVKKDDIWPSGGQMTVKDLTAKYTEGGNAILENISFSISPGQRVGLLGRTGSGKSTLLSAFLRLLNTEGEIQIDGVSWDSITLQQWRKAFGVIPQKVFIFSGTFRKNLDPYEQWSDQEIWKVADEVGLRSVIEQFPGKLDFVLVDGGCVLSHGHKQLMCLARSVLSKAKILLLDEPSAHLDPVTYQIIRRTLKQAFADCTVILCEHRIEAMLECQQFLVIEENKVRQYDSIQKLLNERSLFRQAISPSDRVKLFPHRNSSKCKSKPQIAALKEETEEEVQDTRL", "test": "Short-circuit current measurement of CFTR inhibition", "format": "cell-based", "conditions": "for CFTR inhibition activity (in words): short-circuit current, statements in running text; for IC50 (μM) / IC50: FRT cells expressing human wildtype CFTR; for IC50: IC50 (μM)", "how_it_was_run": "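FRT cells stably expressing human wildtype CFTR, grown on 1 cm2 filters to >1,000 Ω.cm2. Basolateral membrane permeabilized with amphotericin B (250 μg/ml, 30 min). Basolateral buffer in mM: 130 NaCl, 10 Na-HEPES, 10 glucose, pH 7.3. Apical side had 65 mM NaCl swapped for gluconate, giving a Cl− gradient. 37 °C, 95% O2/5% CO2. CFTR activated with 100 μM CPT-cAMP, then inhibitor added at stepped concentrations. Voltage-clamped apical current recorded; IC50 fitted.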"}, "[4]": {"conditions": "Table 1, variations in Rings A and C"}, "[5]": {"conditions": "Table 2, variations in Ring B and Linkers 1 and 2"}}, "note": "“And” between values parts separate entries of the source, which are not always exact repeats. Equal entries are not always repeated."}
{"smiles": "O=C(O)c1ccc(/C=C2\\SC(=S)N(c3cccc(C(F)(F)F)c3)C2=O)cc1", "note": "[Compound 5, 4-[[4-Oxo-2-thioxo-3-[3-(trifluoromethyl)phenyl]-5-thiazolidinylidene]methyl]benzoic acid]", "values": [{"measurement": "Excretion and metabolism (in words)", "setting": "[1]", "value": "renal excretion with minimal metabolism"}, {"measurement": "Toxicity (in words)", "setting": "[1]", "value": "low toxicity"}, {"measurement": "IC50", "setting": "CFTR", "value": "< 0.5", "unit": "µM"}, {"measurement": "Cholera toxin-induced intestinal fluid secretion", "setting": "[2]", "value": "efficacy in reducing cholera toxin-induced intestinal fluid secretion"}]}
{"smiles": "O=C1/C(=C/c2ccc(-c3nn[nH]n3)cc2)SC(=S)N1c1cccc(C(F)(F)F)c1", "note": "[Compound 6, 5-[[4-(2H-Tetrazol-5-yl)phenyl]methylene]-2-thioxo-3-[3-(trifluoromethyl)phenyl]-4-thiazolidinone]", "values": [{"measurement": "% Cell viability", "setting": "FRT cells", "value": "reduced"}, {"measurement": "Increase of water solubility compared with CFTRinh-172", "setting": "[3]; listed as Tetrazolo-172", "value": "> 10 fold and 11 fold"}, {"measurement": "Prevention of cyst formation", "setting": "MDCK cell model", "value": "substantially better than by CFTRinh-172"}]}
{"smiles": "O=C(O)c1ccc(/C=C2\\SC(=S)N(c3ccc(F)c(C(F)(F)F)c3)C2=O)cc1", "note": "[Compound 8]", "values": [{"measurement": "CFTR inhibition activity (in words)", "setting": "human wildtype CFTR", "value": "intermediate activity"}]}
{"smiles": "O=C(O)c1cccc(/C=C2\\SC(=S)N(c3ccc(F)c(C(F)(F)F)c3)C2=O)c1", "note": "[Compound 11]", "values": [{"measurement": "CFTR inhibition activity (in words)", "setting": "human wildtype CFTR", "value": "intermediate activity"}]}
{"smiles": "Cc1cccc(N2C(=O)/C(=C/c3ccc(C(=O)O)cc3)SC2=S)c1", "note": "[Compound 12]", "values": [{"measurement": "CFTR inhibition activity (in words)", "setting": "human wildtype CFTR", "value": "less active"}]}
{"smiles": "O=C1/C(=C/c2cc(Br)c(O)c(Br)c2)SC(=S)N1c1cccc(C(F)(F)F)c1", "note": "[Compound 14]", "values": [{"measurement": "CFTR inhibition activity (in words)", "setting": "human wildtype CFTR", "value": "modest inhibition activity"}]}
{"smiles": "O=C1/C(=C/c2cc(Br)c(O)c(Br)c2O)SC(=S)N1c1cccc(C(F)(F)F)c1", "note": "[Compound 15]", "values": [{"measurement": "CFTR inhibition activity (in words)", "setting": "human wildtype CFTR", "value": "modest inhibition activity"}]}
{"smiles": "Cc1c(N2C(=O)/C(=C/c3ccc(C(=O)O)cc3)SC2=S)cccc1C(F)(F)F", "note": "[Compound 18, 4-[[4-Oxo-2-thioxo-3-[2-methyl-3-(trifluoromethyl)phenyl]-5-thiazolidinylidene]methyl] benzoic acid]", "values": [{"measurement": "% Cell viability", "setting": "FRT cells", "value": "reduced"}]}
{"smiles": "O=C(O)c1ccc(/C=C2\\SC(=S)N(c3ccc(Cl)c(C(F)(F)F)c3)C2=O)cc1", "note": "[Compound 24]", "values": [{"measurement": "CFTR inhibition activity (in words)", "setting": "human wildtype CFTR", "value": "greatly reduced activity"}]}
{"smiles": "O=C(O)c1ccc(/C=C2\\SC(=S)N(c3cc(C(F)(F)F)ccc3Cl)C2=O)cc1", "note": "[Compound 30]", "values": [{"measurement": "CFTR inhibition activity (in words)", "setting": "human wildtype CFTR", "value": "greatly reduced activity"}]}
{"smiles": "O=C(O)COc1cccc(/C=C2\\SC(=S)N(c3cccc(C(F)(F)F)c3)C2=O)c1", "note": "[Compound 36]", "values": [{"measurement": "CFTR inhibition activity (in words)", "setting": "human wildtype CFTR", "value": "substantially reduced CFTR inhibition"}]}
{"smiles": "O=C1/C(=C/c2ccc(O)c(O)c2)SC(=S)N1c1cccc(C(F)(F)F)c1", "note": "[Compound 38]", "values": [{"measurement": "IC50 (μM)", "setting": "human wildtype CFTR; [4]", "value": "Inactive"}]}
{"smiles": "COc1c(Br)cc(/C=C2\\SC(=S)N(c3cccc(C(F)(F)F)c3)C2=O)c(O)c1Br", "note": "[Compound 39]", "values": [{"measurement": "IC50 (μM)", "setting": "human wildtype CFTR; [4]", "value": "Inactive"}]}
{"smiles": "COc1cc(Br)ccc1/C=C1\\SC(=S)N(c2cccc(C(F)(F)F)c2)C1=O", "note": "[Compound 40]", "values": [{"measurement": "IC50 (μM)", "setting": "human wildtype CFTR; [4]", "value": "Inactive"}]}
{"smiles": "COc1ccc(/C=C2\\SC(=S)N(c3cccc(C(F)(F)F)c3)C2=O)cc1", "note": "[Compound 41]", "values": [{"measurement": "IC50 (μM)", "setting": "human wildtype CFTR; [4]", "value": "Inactive"}]}
{"smiles": "NC(=O)c1ccc(/C=C2\\SC(=S)N(c3cccc(C(F)(F)F)c3)C2=O)cc1", "note": "[Compound 42]", "values": [{"measurement": "IC50 (μM)", "setting": "human wildtype CFTR; [4]", "value": "Inactive"}]}
{"smiles": "O=C(NCCO)c1ccc(/C=C2\\SC(=S)N(c3cccc(C(F)(F)F)c3)C2=O)cc1", "note": "[Compound 43]", "values": [{"measurement": "IC50 (μM)", "setting": "human wildtype CFTR; [4]", "value": "Inactive"}]}
{"smiles": "NCCNC(=O)c1ccc(/C=C2\\SC(=S)N(c3cccc(C(F)(F)F)c3)C2=O)cc1", "note": "[Compound 44]", "values": [{"measurement": "IC50 (μM)", "setting": "human wildtype CFTR; [4]", "value": "Inactive"}]}
{"smiles": "CCOC(=O)c1ccc(/C=C2\\SC(=S)N(c3cccc(C(F)(F)F)c3)C2=O)cc1", "note": "[Compound 45]", "values": [{"measurement": "IC50 (μM)", "setting": "human wildtype CFTR; [4]", "value": "Inactive"}]}
{"smiles": "CC(=O)OCOC(=O)c1ccc(/C=C2\\SC(=S)N(c3cccc(C(F)(F)F)c3)C2=O)cc1", "note": "[Compound 46]", "values": [{"measurement": "IC50 (μM)", "setting": "human wildtype CFTR; [4]", "value": "Inactive"}]}
{"smiles": "O=C(O)c1ccc(/C=C2\\SC(=S)N(Cc3cccc(C(F)(F)F)c3)C2=O)cc1", "note": "[Compound 47, 4-[[4-Oxo-2-thioxo-3-[(3-(trifluoromethyl)phenyl)methyl]-5-thiazolidinylidene]methyl] benzoic acid]", "values": [{"measurement": "IC50 (μM)", "setting": "human wildtype CFTR; [5]", "value": "Inactive"}]}
{"smiles": "O=C(O)c1ccc(/C=C2\\SC(=O)N(c3cccc(C(F)(F)F)c3)C2=O)cc1", "note": "[Compound 48, 4-[[3-[3-(trifluoromethyl)phenyl]-2,4-dioxo-5-thiazolidinylidene]methyl]benzoic acid]", "values": [{"measurement": "Increase of water solubility compared with CFTRinh-172", "setting": "[3]", "value": "~ 25 fold"}, {"measurement": "Reduction of CFTR inhibition potency compared with CFTRinh-172", "setting": "human wildtype CFTR; short-circuit current assays", "value": 3.6, "unit": "fold"}]}
{"smiles": "O=C(O)c1ccc(NC2=C(Cl)C(=O)N(c3cccc(C(F)(F)F)c3)C2=O)cc1", "note": "[Compound 50]", "values": [{"measurement": "CFTR inhibition activity (in words)", "setting": "human wildtype CFTR", "value": "weak activity"}]}
{"smiles": "O=C(O)c1ccc(SC2CC(=O)N(c3cccc(C(F)(F)F)c3)C2=O)cc1", "note": "(stereo not drawn) [Compound 51, 4-[[2,5-dioxo-1-[3-(trifluoromethyl)phenyl]-3-pyrrolidinyl]thio]-benzoic acid]", "values": [{"measurement": "CFTR inhibition activity (in words)", "setting": "human wildtype CFTR", "value": "moderate activity"}]}
{"smiles": "O=C(O)c1ccc(NC(=S)C2SC(=S)N(c3cccc(C(F)(F)F)c3)C2=O)cc1", "note": "(stereo not drawn) [Compound 52, 4-Oxo-[(3-trifluoromethyl)phenyl]-2-thioxo-N-[4-(carboxy)phenyl]-5-thiazolidinethio carboxamide]", "values": [{"measurement": "Water solubility (in words)", "setting": "[3]", "value": "highly water soluble"}]}
{"smiles": "O=C(O)c1ccc(NC(=S)C2SC(=S)N(c3cccc(C(F)(F)F)c3)C2=O)cc1O", "note": "(stereo not drawn) [Compound 53, 4-Oxo-[(3-trifluoromethyl)phenyl]-2-thioxo-N-[(4-carboxy-3-hydroxy)phenyl]-5-thiazolidinethiocarboxamide]", "values": [{"measurement": "Water solubility (in words)", "setting": "[3]", "value": "highly water soluble"}, {"measurement": "IC50", "setting": "human wildtype CFTR; [5]", "value": 11, "unit": "µM"}]}
{"smiles": "O=C1C(C(=S)Nc2ccc(S(=O)(=O)O)cc2)SC(=S)N1c1cccc(C(F)(F)F)c1", "note": "(stereo not drawn) [Compound 54]", "values": [{"measurement": "IC50", "setting": "human wildtype CFTR; [5]", "value": 25, "unit": "µM"}]}
{"smiles": "O=C(O)c1ccc(Nc2nc(-c3cccc(C(F)(F)F)c3)cs2)cc1", "note": "[Compound 59]", "values": [{"measurement": "CFTR inhibition activity (in words)", "setting": "human wildtype CFTR", "value": "weakly active"}]}
{"smiles": "O=C(O)c1cc(Nc2nc(-c3cccc(C(F)(F)F)c3)cs2)ccc1O", "note": "[Compound 60]", "values": [{"measurement": "CFTR inhibition activity (in words)", "setting": "human wildtype CFTR", "value": "weakly active"}]}
{"smiles": "O=C(O)c1ccc(Nc2nnc(-c3cccc(C(F)(F)F)c3)s2)cc1", "note": "[Compound 64, 4-[(5-(3-Trifluoromethylphenyl)-1,3,4-thiadiazol-2-yl)amino]-benzoic acid]", "values": [{"measurement": "IC50 (μM)", "setting": "human wildtype CFTR; [5]", "value": "Inactive"}]}
{"smiles": "O=C(O)c1ccc(-n2cc(-c3cccc(C(F)(F)F)c3)nn2)cc1", "note": "[Compound 68, 4-[4-[3-(trifluoromethyl)phenyl]-1H-1,2,3-triazol-1-yl]-benzoic acid]", "values": [{"measurement": "IC50 (μM)", "setting": "human wildtype CFTR; [5]", "value": "Inactive"}]}
{"smiles": "O=C(O)c1ccc(-n2cc(-c3ccc(C(F)(F)F)cc3)nn2)cc1", "note": "[Compound 69]", "values": [{"measurement": "IC50 (μM)", "setting": "human wildtype CFTR; [5]", "value": "Inactive"}]}
